We go through ten compounds from ChEMBL document CHEMBL1772948, “Chemistry and biology of macrolide antiparasitic agents” (J Med Chem, 2011).

One data set concerns Toxoplasma gondii. Kind of data set: Antiparasitic activity against Toxoplasma gondii 2F-1 expressing yellow fluorescent protein infected in HFF after 4 days. In kind it is functional, organism-based. Conditions: 2F-1, 96 h.
Another data set relates to Bacillus subtilis. Kind of data set: Antibacterial activity against Bacillus subtilis. In kind it is functional.
For another data set, the system named is HFF. Kind of data set: Cytotoxicity against HFF after 48 hrs by MTS assay. In kind it is cell-based. As to conditions: human. Put shortly:
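Low-passage HFF seeded in 96-well plates and incubated 24h at 37 °C, then exposed to varying macrolide concentrations for 2 days; medium replaced with fresh medium plus MTS, 4h at 37 °C, absorbance 490 nm; CC50 = dose reducing viability by 50%.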

pIC50: −log10 of the molar value. Values after ≈ are worked out from the molar mass of the structure shown.

Compound `C=CCO[C@]1(C)C[C@@H](C)CN(CCC)[C@H](C)[C@@H](O)[C@](C)(O)[C@@H](CC)OC(=O)[C@H](C)[C@@H](O[C@H]2C[C@@](C)(OC)[C@@H](O)[C@H](C)O2)[C@H](C)[C@H]1O[C@@H]1O[C@H](C)C[C@H](N(C)C)[C@H]1O` gave a negative-log IC50 (pIC50) in the data set with Toxoplasma gondii of 4.82. Besides, the MIC against Bacillus subtilis stood at 10 µM (≈ 8.17 µg/mL). Also, half-maximal cytotoxicity with HFF (CC50) was put at 42 µM.

In turn, `C=CCO/N=C1\[C@H](C)C[C@@](C)(O)[C@H](O[C@@H]2O[C@H](C)C[C@H](N(C)C)[C@H]2O)[C@@H](C)[C@H](O[C@H]2C[C@@](C)(OC)[C@@H](O)[C@H](C)O2)[C@@H](C)C(=O)O[C@H](CC)[C@@](C)(O)[C@H](O)[C@H]1C` had a negative logarithm of the IC50 (pIC50) in the data set with Toxoplasma gondii of 5.57. Moreover, the minimal inhibitory concentration (MIC) against Bacillus subtilis is 0.04 µM (≈ 0.0316 µg/mL). Further, in the data set with HFF, half-maximal cytotoxicity (CC50) was put at 16 µM.

Regarding `CC[C@H]1OC(=O)[C@H](C)[C@@H](O[C@H]2C[C@@](C)(OC)[C@@H](O)[C@H](C)O2)[C@H](C)[C@@H](O[C@@H]2O[C@H](C)C[C@H](N(C)C)[C@H]2O)[C@](C)(OC)C[C@@H](C)C(=O)[C@H](C)[C@@H](O)[C@]1(C)O` [CLARITHROMYCIN], the negative logarithm of the IC50 (pIC50) in the data set with Toxoplasma gondii is 4.51. For the same compound, the minimal inhibitory concentration (MIC) against Bacillus subtilis worked out at 0.04 µM (≈ 0.0299 µg/mL). The same compound came in with a 50% cytotoxic concentration (CC50) in the data set on HFF of 260 µM.

Turning to `CCNC(=O)N1C[C@H](C)C[C@@](C)(O)[C@H](O[C@@H]2O[C@H](C)C[C@H](N(C)C)[C@H]2O)[C@@H](C)[C@H](O[C@H]2C[C@@](C)(OC)[C@@H](O)[C@H](C)O2)[C@@H](C)C(=O)O[C@H](CC)[C@@](C)(O)[C@H](O)[C@H]1C`, the pIC50 in the data set on Toxoplasma gondii was 4.07. The MIC in the data set on Bacillus subtilis came out at 10 µM (≈ 8.06 µg/mL). In addition, in the data set with HFF, the cytotoxic concentration (CC50) came out at 480 µM.

In the data set with Toxoplasma gondii, `CC[C@H]1OC(=O)[C@H](C)[C@@H](O[C@H]2C[C@@](C)(OC)[C@@H](O)[C@H](C)O2)[C@H](C)[C@@H](O[C@@H]2O[C@H](C)C[C@H](N(C)C)[C@H]2O)[C@](C)(OC)C[C@@H](C)CN(C(=O)NCc2ccccc2)[C@H](C)[C@@H](O)[C@]1(C)O` had a pIC50 of 4.80. Besides, in the data set with Bacillus subtilis, the MIC turned out to be 1.5 µM (≈ 1.32 µg/mL). This compound also registered a CC50 with HFF of 62 µM.

In the data set with Toxoplasma gondii, `C=CCN1C[C@H](C)C[C@@](C)(OC)[C@H](O[C@@H]2O[C@H](C)C[C@H](N(C)C)[C@H]2O)[C@@H](C)[C@H](O[C@H]2C[C@@](C)(OC)[C@@H](O)[C@H](C)O2)[C@@H](C)C(=O)O[C@H](CC)[C@@](C)(O)[C@H](O)[C@H]1C` gave a negative logarithm of the IC50 (pIC50) of 4.89. For the same compound, in the data set on Bacillus subtilis, the MIC turned out to be 0.8 µM (≈ 0.631 µg/mL). In the data set on HFF, this compound had a CC50 of 84 µM.

For the compound `CC[C@H]1OC(=O)[C@H](C)[C@@H](O[C@H]2C[C@@](C)(OC)[C@@H](O)[C@H](C)O2)[C@H](C)[C@@H](O[C@@H]2O[C@H](C)C[C@H](N(C)C)[C@H]2O)[C@](C)(O)C[C@@H](C)C(=O)[C@H](C)[C@@H](O)[C@]1(C)O` [ERYTHROMYCIN], the pIC50 in the data set with Toxoplasma gondii was 4.03. This compound also yielded an MIC against Bacillus subtilis of 0.04 µM (≈ 0.0294 µg/mL). In the data set with HFF, this compound yielded a cytotoxic concentration (CC50) of 475 µM.

Compound `CCCN1C[C@H](C)C[C@@](C)(O)[C@H](O[C@@H]2O[C@H](C)C[C@H](N(C)C)[C@H]2O)[C@@H](C)[C@H](O[C@H]2C[C@@](C)(OC)[C@@H](O)[C@H](C)O2)[C@@H](C)C(=O)O[C@H](CC)[C@@](C)(O)[C@H](O)[C@H]1C` gave a pIC50 with Toxoplasma gondii of 4.80. The compound further displayed an MIC in the data set with Bacillus subtilis of 0.6 µM (≈ 0.466 µg/mL). The compound further had a cytotoxic concentration (CC50) with HFF of 139 µM.

`CC[C@H]1OC(=O)[C@H](C)[C@@H](O[C@H]2C[C@@](C)(OC)[C@@H](O)[C@H](C)O2)[C@H](C)[C@@H](O[C@@H]2O[C@H](C)C[C@H](N(C)C)[C@H]2O)[C@](C)(O)C[C@@H](C)/C(=N\OCc2ccccc2)[C@H](C)[C@@H](O)[C@]1(C)O` had a negative-log IC50 (pIC50) with Toxoplasma gondii of 5.85. In addition, inhibition of growth against Bacillus subtilis (MIC) required 0.04 µM (≈ 0.0336 µg/mL). This compound showed a CC50 with HFF of 3 µM.

As to `CC[C@H]1OC(=O)[C@H](C)[C@@H](O[C@H]2C[C@@](C)(OC)[C@@H](O)[C@H](C)O2)[C@H](C)[C@@H](O[C@@H]2O[C@H](C)C[C@H](N(C)C)[C@H]2O)[C@](C)(OC)C[C@@H](C)CN(C)[C@H](C)[C@@H](O)[C@]1(C)O`, in the data set on Toxoplasma gondii, the pIC50 is 4.05. In addition, the MIC in the data set with Bacillus subtilis worked out at 5 µM (≈ 3.82 µg/mL). Besides, the 50% cytotoxic concentration (CC50) with HFF came to 454 µM.
